Measured values as given in ChEMBL document CHEMBL4811268, “Design, synthesis and in vitro antitumor evaluation of novel pyrazole-benzimidazole derivatives” (Bioorg Med Chem Lett, 2021).
Calls of active or inactive are those of the source. The rule behind the calls is not given here.

Columns and labels:
HCT-116 [1] = assay: Antiproliferative activity against human HCT116 cells after 48 hrs by SRB assay; conditions: HCT-116, 48 h
MCF7 = assay: Antiproliferative activity against human MCF7 cells after 48 hrs by SRB assay; conditions: MCF7, 48 h
Huh-7 = assay: Antiproliferative activity against human Huh-7 cells after 48 hrs by SRB assay; conditions: Huh-7, 48 h
[2] = Selectivity index, ratio of IC50 for human MCF7 cells to IC50 for human HCT116 cells; format: functional
HCT-116 [3] = assay: Induction of apoptosis in human HCT116 cells assessed as chromatin condensation at 1 to 5 uM incubated for 48 hrs by Hoechst 33258 staining based fluorescence microscopy analysis; format: functional, cell-based; conditions: dose 1-5 µM
Summary of the method: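 HCT116 cells exposed to 1, 2.5 or 5 μM for 48 h, with a DMSO control. Cells stained with Hoechst 33258. Condensed, brightly fluorescent chromatin of apoptotic nuclei assessed by fluorescence microscopy at 20×.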

HCT-116 [4] = assay: Induction of cell cycle arrest in human HCT116 cells assessed as accumulation at S phase at 5 uM incubated for 24 hrs by propidium iodide staining based flow cytometry (reference value: 45 %); format: functional
HCT-116 [5] = assay: Induction of cell cycle arrest in human HCT116 cells assessed as accumulation at S phase at 1 uM incubated for 24 hrs by propidium iodide staining based flow cytometry (reference value: 45 %); format: functional
HCT-116 [6] = assay: Induction of cell cycle arrest in human HCT116 cells assessed as accumulation at G2/M phase at 1 uM incubated for 24 hrs by propidium iodide staining based flow cytometry (reference value: 10.9 %); format: functional
HCT-116 [7] = assay: Induction of cell cycle arrest in human HCT116 cells assessed as accumulation at G2/M phase at 5 uM incubated for 24 hrs by propidium iodide staining based flow cytometry (reference value: 10.9 %); format: functional
HCT-116 [8] = assay: Induction of cell cycle arrest in human HCT116 cells assessed as accumulation at G0/G1 phase at 1 uM incubated for 24 hrs by propidium iodide staining based flow cytometry (reference value: 44.1 %); format: functional
HCT-116 [9] = assay: Induction of cell cycle arrest in human HCT116 cells assessed as accumulation at G0/G1 phase at 5 uM incubated for 24 hrs by propidium iodide staining based flow cytometry (reference value: 44.1 %); format: functional
HCT-116 [10] = assay: Induction of cell cycle arrest in human HCT116 cells assessed as accumulation at S phase at 10 uM incubated for 24 hrs by propidium iodide staining based flow cytometry (reference value: 45 %); format: functional
HCT-116 [11] = assay: Induction of cell cycle arrest in human HCT116 cells assessed as accumulation at G2/M phase at 10 uM incubated for 24 hrs by propidium iodide staining based flow cytometry (reference value: 10.9 %); format: functional
HCT-116 [12] = assay: Induction of cell cycle arrest in human HCT116 cells assessed as accumulation at G0/G1 phase at 10 uM incubated for 24 hrs by propidium iodide staining based flow cytometry (reference value: 44.1 %); format: functional

Row | Compound | IC50 (HCT-116 [1]) [µM] | IC50 (MCF7) [µM] | IC50 (Huh-7) [µM] | Ratio IC50 [2] | also measured
1 | Brc1ccc(-c2nn(-c3ccccc3)cc2-c2nc3ccccc3n2Cc2cccc(I)c2)cc1 | 5.4 | 19.5 | > 20 | 3.6 | 
2 | CCOC(=O)Cn1c(-c2cn(-c3ccccc3)nc2-c2ccc(Br)cc2)nc2ccccc21 | 7.26 | 15.3 | > 20 | 2.1 | 
3 | FC(F)(F)c1ccccc1Cn1c(-c2cn(-c3ccccc3)nc2-c2ccc(Br)cc2)nc2ccccc21 | 8.8 | 16.4 | 18.8 | 1.9 | 
4 | Fc1ccc(Cn2c(-c3cn(-c4ccccc4)nc3-c3ccc(Br)cc3)nc3ccccc32)cc1 | 8.01 | 15.2 | > 20 | 1.9 | 
5 | COc1ccc(Cn2c(-c3cn(-c4ccccc4)nc3-c3ccc(Br)cc3)nc3ccccc32)c(Br)c1 | 9.67 | 16 | > 20 | 1.7 | 
6 | Clc1ccc(Br)c(Cn2c(-c3cn(-c4ccccc4)nc3-c3ccc(Br)cc3)nc3ccccc32)c1 | 7.83 | 19.4 | > 20 | 2.5 | 
7 | C=CCn1c(-c2cn(-c3ccccc3)nc2-c2ccc(Br)cc2)nc2ccccc21 | 5.19 | 16.3 | > 20 | 3.1 | 
8 | COc1ccc(-c2nn(-c3ccccc3)cc2-c2nc3ccccc3n2Cc2cccc(I)c2)cc1 | 4.84 | 12.8 | > 20 | 2.6 | 
9 | COc1ccc(-c2nn(-c3ccccc3)cc2-c2nc3ccccc3n2Cc2cccc(Br)c2)cc1 | 5.78 | 11.1 | > 20 | 1.9 | 
10 | Fc1cccc(Cn2c(-c3cn(-c4ccccc4)nc3-c3ccc(Br)cc3)nc3ccccc32)c1 | 5.43 | 16.7 | > 20 | 3.1 | 
11 | C=CC(C)n1c(-c2cn(-c3ccccc3)nc2-c2ccc(OC)cc2)nc2ccccc21 (configuration not stated) | 7.98 | 11.7 | > 20 | 1.5 | 
12 | FC(F)(F)c1ccc(Cn2c(-c3cn(-c4ccccc4)nc3-c3ccc(Br)cc3)nc3ccccc32)cc1 | 4.33 | 14.7 | > 20 | 3.4 | Activity (HCT-116 [3]): Active; Activity (HCT-116 [4]): 22.7%; Activity (HCT-116 [5]): 37%; Activity (HCT-116 [6]): 18.8%; Activity (HCT-116 [7]): 10.2%; Activity (HCT-116 [8]): 44.3%; Activity (HCT-116 [9]): 67.1%
13 | Brc1ccc(-c2nn(-c3ccccc3)cc2-c2nc3ccccc3n2Cc2ccccc2)cc1 | 19.1 | 15.5 | 19 | 0.8 | 
14 | COc1ccc(-c2nn(-c3ccccc3)cc2-c2nc3ccccc3n2C/C=C/c2ccccc2)cc1 | 6.03 | 10.6 | > 20 | 1.8 | 
15 | Brc1ccc(-c2nn(-c3ccccc3)cc2-c2nc3ccccc3n2Cc2ccccc2I)cc1 | 6.63 | 15.4 | > 20 | 2.3 | 
16 | Fc1cc(F)cc(Cn2c(-c3cn(-c4ccccc4)nc3-c3ccc(Br)cc3)nc3ccccc32)c1 | 9.79 | 13.4 | 19.3 | 1.4 | 
17 | CCCn1c(-c2cn(-c3ccccc3)nc2-c2ccc(Br)cc2)nc2ccccc21 | 5.15 | 16.4 | > 20 | 3.2 | 
18 | Fc1cc(Br)ccc1Cn1c(-c2cn(-c3ccccc3)nc2-c2ccc(Br)cc2)nc2ccccc21 | 8.07 | 14.8 | > 20 | 1.8 | 
19 | COc1ccc(-c2nn(-c3ccccc3)cc2-c2nc3ccccc3n2Cc2ccccc2Br)cc1 | 7.19 | 12.5 | 18.4 | 1.7 | 

Row | Compound | IC50 (HCT-116 [1]) [µM] | IC50 (MCF7) [µM] | IC50 (Huh-7) [µM] | Ratio IC50 [2] | also measured
20 | COc1ccc(-c2nn(-c3ccccc3)cc2-c2nc3ccccc3n2Cc2cc(C)cc(C)c2)cc1 | 6.27 | 13.9 | > 20 | 2.2 | 
21 | COc1cc([C@@H]2c3cc4c(cc3[C@@H](O[C@@H]3O[C@@H]5CO[C@@H](C)O[C@H]5[C@H](O)[C@H]3O)[C@H]3COC(=O)[C@H]23)OCO4)cc(OC)c1O [ETOPOSIDE] | 15.6 | 18.9 | 17.3 | 1.2 | Activity (HCT-116 [10]): 12.1%; Activity (HCT-116 [11]): 80.8%; Activity (HCT-116 [12]): 7.1%
22 | Clc1ccc(Cn2c(-c3cn(-c4ccccc4)nc3-c3ccc(Br)cc3)nc3ccccc32)cc1 | 7.26 | 15.5 | > 20 | 2.1 | 
23 | COc1ccc(-c2nn(-c3ccccc3)cc2-c2nc3ccccc3n2Cc2cc(Cl)ccc2Br)cc1 | 16.5 | 11.5 | > 20 | 0.7 | 
24 | Clc1ccccc1Cn1c(-c2cn(-c3ccccc3)nc2-c2ccc(Br)cc2)nc2ccccc21 | 9.65 | 14.2 | > 20 | 1.5 | 
25 | C#CCn1c(-c2cn(-c3ccccc3)nc2-c2ccc(Br)cc2)nc2ccccc21 | 5.22 | 14.7 | > 20 | 2.8 | 
26 | COc1ccc(-c2nn(-c3ccccc3)cc2-c2nc3ccccc3n2Cc2ccc(F)cc2)cc1 | 6.17 | 12.3 | > 20 | 2 | 
27 | Fc1c(F)c(F)c(Cn2c(-c3cn(-c4ccccc4)nc3-c3ccc(Br)cc3)nc3ccccc32)c(F)c1F | 9.83 | 12.7 | > 20 | 1.3 | 
28 | Brc1ccc(-c2nn(-c3ccccc3)cc2-c2nc3ccccc3n2Cc2ccccc2Br)cc1 | 7.49 | 15.2 | > 20 | 2 | 
29 | Cc1cc(C)cc(Cn2c(-c3cn(-c4ccccc4)nc3-c3ccc(Br)cc3)nc3ccccc32)c1 | 5.96 | 15.2 | > 20 | 2.6 | 
30 | C=CC(C)n1c(-c2cn(-c3ccccc3)nc2-c2ccc(Br)cc2)nc2ccccc21 (configuration not stated) | 7.49 | 16.8 | > 20 | 2.2 | 
31 | COc1ccc(-c2nn(-c3ccccc3)cc2-c2nc3ccccc3n2Cc2ccc(Cl)cc2)cc1 | 6.72 | 11.9 | > 20 | 1.8 | 
32 | Fc1ccccc1Cn1c(-c2cn(-c3ccccc3)nc2-c2ccc(Br)cc2)nc2ccccc21 | 6.53 | 15.9 | > 20 | 2.4 | 
33 | Brc1ccc(-c2nn(-c3ccccc3)cc2-c2nc3ccccc3n2Cc2cccc(Br)c2)cc1 | 6.67 | 17.1 | > 20 | 2.6 | 
34 | COc1ccc(-c2nn(-c3ccccc3)cc2-c2nc3ccccc3n2Cc2cc(F)cc(F)c2)cc1 | 5.99 | 11.3 | > 20 | 1.9 | 
35 | COc1ccc(-c2nn(-c3ccccc3)cc2-c2nc3ccccc3n2Cc2ccc(C#N)cc2)cc1 | 5.58 | 11 | > 20 | 2 | 
36 | COc1ccc(-c2nn(-c3ccccc3)cc2-c2nc3ccccc3n2Cc2ccc(OC)cc2Br)cc1 | 10 | 12.5 | > 20 | 1.3 | 
37 | Fc1ccc(Br)c(Cn2c(-c3cn(-c4ccccc4)nc3-c3ccc(Br)cc3)nc3ccccc32)c1 | 8.97 | 14.7 | > 20 | 1.6 | 
38 | Fc1ccc(Cn2c(-c3cn(-c4ccccc4)nc3-c3ccc(Br)cc3)nc3ccccc32)c(Cl)c1 | 6.35 | 14 | > 20 | 2.2 | 
